Data from ChEMBL document CHEMBL1123846, “Chemical differentiating agents. Differentiation of HL-60 cells by hexamethylenebis[acetamide] analogues” (1987).

Assays:
HL-60 [1] = assay: Percent of differentiated HL-60 cells was determined by dividing number of viable differentiated cells by total number of viable cells, at a concentration of 0.1 mM; format: functional, Homo sapiens
How it was run: (§1)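 HL-60 cells started at 2×10^5/mL and counted on day 4. Test agents were added from ethanol or Me2SO, with final Me2SO at most 77 mM. Differentiation was scored by formazan production, which requires superoxide from living cells. % D is the number of viable differentiated cells divided by the total number of viable cells.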

HL-60 [2] = assay: Percent of differentiated HL-60 cells was determined by dividing number of viable differentiated cells by total number of viable cells, at a concentration of 0.3 mM; format: functional, Homo sapiens; how it was run: as §1
HL-60 [3] = assay: Percent of differentiated HL-60 cells was determined by dividing number of viable differentiated cells by total number of viable cells, at a concentration of 0.4 mM; format: functional, Homo sapiens; how it was run: as §1
HL-60 [4] = assay: Percent of differentiated HL-60 cells was determined by dividing number of viable differentiated cells by total number of viable cells, at a concentration of 0.5 mM; format: functional, Homo sapiens; how it was run: as §1
HL-60 [5] = assay: Percent of viability for HL-60 cells was determined by dividing number of viable differentiated cells by total number of viable cells, at concentration of 0.1 mM; format: functional, Homo sapiens
How it was run: (§2)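 HL-60 cultures were seeded at 2×10^5/mL with agent added from ethanol or Me2SO, final Me2SO up to 77 mM, and harvested on day 4. Total cells were counted on a Coulter counter, and the viable fraction of total cells was determined by trypan blue exclusion.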

HL-60 [6] = assay: Percent of viability for HL-60 cells was determined by dividing number of viable differentiated cells by total number of viable cells, at concentration of 0.3 mM; format: functional, Homo sapiens; how it was run: as §2
HL-60 [7] = assay: Percent of viability for HL-60 cells was determined by dividing number of viable differentiated cells by total number of viable cells, at concentration of 0.4 mM; format: functional, Homo sapiens; how it was run: as §2
HL-60 [8] = assay: Percent of viability for HL-60 cells was determined by dividing number of viable differentiated cells by total number of viable cells, at concentration of 0.5 mM; format: functional, Homo sapiens; how it was run: as §2
HL-60 [9] = assay: Differentiation studies was conducted with the HL-60 human myeloid leukemia cell line andTotal cells were counted with a Coulter counter, at a concentration of 0.3 mM; format: functional
How it was run: (§3)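 HL-60 cells seeded at 2×10^5/mL with test agent added from ethanol or Me2SO stock; final Me2SO no more than 77 mM. Total cells counted on a Coulter counter on day 4.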

HL-60 [10] = assay: Differentiation studies was conducted with the HL-60 human myeloid leukemia cell line andTotal cells were counted with a Coulter counter, at a concentration of 0.4 mM; format: functional; how it was run: as §3
HL-60 [11] = assay: Differentiation studies was conducted with the HL-60 human myeloid leukemia cell line andTotal cells were counted with a Coulter counter, at a concentration of 0.5 mM; format: functional; how it was run: as §3
HL-60 [12] = assay: Differentiation studies was conducted with the HL-60 human myeloid leukemia cell line and total cells were counted with a Coulter counter, at a concentration of 0.1 mM; format: functional; how it was run: as §3
HL-60 [13] = assay: Percent of differentiated HL-60 cells was determined by dividing number of viable differentiated cells by total number of viable cells, at a concentration of 1.0 mM; format: functional, Homo sapiens; how it was run: as §1
HL-60 [14] = assay: Percent of differentiated HL-60 cells was determined by dividing number of viable differentiated cells by total number of viable cells, at a concentration of 2.0 mM; format: functional, Homo sapiens; how it was run: as §1
HL-60 [15] = assay: Percent of viability for HL-60 cells was determined by dividing number of viable differentiated cells by total number of viable cells, at concentration of 2.5 mM; format: functional, Homo sapiens; how it was run: as §2
HL-60 [16] = assay: Percent of viability for HL-60 cells was determined by dividing number of viable differentiated cells by total number of viable cells, at concentration of 3.0 mM; format: functional, Homo sapiens; how it was run: as §2
HL-60 [17] = assay: Differentiation studies was conducted with the HL-60 human myeloid leukemia cell line and Total cells were counted with a Coulter counter, at a concentration of 2.5 mM; format: functional; how it was run: as §3
HL-60 [18] = assay: Differentiation studies was conducted with the HL-60 human myeloid leukemia cell line and Total cells were counted with a Coulter counter, at a concentration of 3.0 mM; format: functional; how it was run: as §3
HL-60 [19] = assay: Differentiation studies was conducted with the HL-60 human myeloid leukemia cell line and total cells were counted with a Coulter counter, at a concentration of 1.0 mM; format: functional; how it was run: as §3
HL-60 [20] = assay: Percent of differentiated HL-60 cells was determined by dividing number of viable differentiated cells by total number of viable cells, at a concentration of 2.5 mM; format: functional, Homo sapiens; how it was run: as §1
HL-60 [21] = assay: Percent of differentiated HL-60 cells was determined by dividing number of viable differentiated cells by total number of viable cells, at a concentration of 3.0 mM; format: functional, Homo sapiens; how it was run: as §1
HL-60 [22] = assay: Percent of viability for HL-60 cells was determined by dividing number of viable differentiated cells by total number of viable cells, at concentration of 1.0 mM; format: functional, Homo sapiens; how it was run: as §2
HL-60 [23] = assay: Percent of viability for HL-60 cells was determined by dividing number of viable differentiated cells by total number of viable cells, at concentration of 2.0 mM; format: functional, Homo sapiens; how it was run: as §2
HL-60 [24] = assay: Differentiation studies was conducted with the HL-60 human myeloid leukemia cell line and total cells were counted with a Coulter counter, at a concentration of 2.0 mM; format: functional; how it was run: as §3
HL-60 [25] = assay: Percent of differentiated in HL-60 cells was determined by dividing number of viable differentiated cells by total number of viable cells, at a concentration of 3.0 mM; format: functional, Homo sapiens; how it was run: as §1
HL-60 [26] = assay: Percent of differentiated in HL-60 cells was determined by dividing number of viable differentiated cells by total number of viable cells, at a concentration of 1.0 mM; format: functional, Homo sapiens; how it was run: as §1
HL-60 [27] = assay: Percent of differentiated in HL-60 cells was determined by dividing number of viable differentiated cells by total number of viable cells, at a concentration of 2.0 mM; format: functional, Homo sapiens; how it was run: as §1
HL-60 [28] = assay: Percent of differentiated in HL-60 cells was determined by dividing number of viable differentiated cells by total number of viable cells, at a concentration of 2.5 mM; format: functional, Homo sapiens; how it was run: as §1
HL-60 [29] = assay: Percent of viability for HL-60 cells was determined by dividing number of viable differentiated cells by total number of viable cells, at concentration of 38 mM; format: functional, Homo sapiens; how it was run: as §2
HL-60 [30] = assay: Percent of viability for HL-60 cells was determined by dividing number of viable differentiated cells by total number of viable cells, at concentration of 64 mM; format: functional, Homo sapiens; how it was run: as §2
HL-60 [31] = assay: Percent of viability for HL-60 cells was determined by dividing number of viable differentiated cells by total number of viable cells, at concentration of 77 mM; format: functional, Homo sapiens; how it was run: as §2
HL-60 [32] = assay: Differentiation studies was conducted with the HL-60 human myeloid leukemia cell line and Total cells were counted with a Coulter counter, at a concentration of 64 mM; format: functional; how it was run: as §3
HL-60 [33] = assay: Differentiation studies was conducted with the HL-60 human myeloid leukemia cell line and Total cells were counted with a Coulter counter, at a concentration of 77 mM; format: functional; how it was run: as §3
HL-60 [34] = assay: Percent of differentiated HL-60 cells was determined by dividing number of viable differentiated cells by total number of viable cells, at a concentration of 77 mM; format: functional, Homo sapiens; how it was run: as §1
HL-60 [35] = assay: Percent of differentiated HL-60 cells was determined by dividing number of viable differentiated cells by total number of viable cells, at a concentration of 38 mM; format: functional, Homo sapiens; how it was run: as §1
HL-60 [36] = assay: Percent of differentiated HL-60 cells was determined by dividing number of viable differentiated cells by total number of viable cells, at a concentration of 64 mM; format: functional, Homo sapiens; how it was run: as §1
HL-60 [37] = assay: Differentiation studies was conducted with the HL-60 human myeloid leukemia cell line and total cells were counted with a Coulter counter, at a concentration of 38 mM; format: functional; how it was run: as §3
HL-60 [38] = assay: Percent of viability for HL-60 cells was determined by dividing number of viable differentiated cells by total number of viable cells, at concentration of 4.0 mM; format: functional, Homo sapiens; how it was run: as §2
HL-60 [39] = assay: Differentiation studies was conducted with the HL-60 human myeloid leukemia cell line and Total cells were counted with a Coulter counter, at a concentration of 4.0 mM; format: functional; how it was run: as §3
HL-60 [40] = assay: Percent of differentiated HL-60 cells was determined by dividing number of viable differentiated cells by total number of viable cells, at a concentration of 4.0 mM; format: functional, Homo sapiens; how it was run: as §1
HL-60 [41] = assay: Percent of differentiated HL-60 cells was determined by dividing number of viable differentiated cells by total number of viable cells, at a concentration of 1.5 mM; format: functional, Homo sapiens; how it was run: as §1
HL-60 [42] = assay: Differentiation studies was conducted with the HL-60 human myeloid leukemia cell line and Total cells were counted with a Coulter counter, at a concentration of 1.5 mM; format: functional; how it was run: as §3
HL-60 [43] = assay: Differentiation studies was conducted with the HL-60 human myeloid leukemia cell line and Total cells were counted with a Coulter counter, at a concentration of 2.0 mM (number of experiments = 1); format: functional; how it was run: as §3
HL-60 [44] = assay: Percent of viability for HL-60 cells was determined by dividing number of viable differentiated cells by total number of viable cells, at concentration of 1.5 mM; format: functional, Homo sapiens; how it was run: as §2

## CC1(C)NC(=O)N(CCCCCCN2C(=O)NC(C)(C)C2=O)C1=O
HL-60 [1]
  D: 9%
HL-60 [2]
  D: 26%
HL-60 [3]
  D: 45%
HL-60 [4]
  D: 76%
HL-60 [5]
  V: 96%
HL-60 [6]
  V: 82%
HL-60 [7]
  V: 53%
HL-60 [8]
  V: 43%
HL-60 [9]
  Total cells: 480000 mL
HL-60 [10]
  Total cells: 420000 mL
HL-60 [11]
  Total cells: 310000 mL
HL-60 [12]
  Total cells: 870000 mL

## CC(=O)N(C)CCCCCCN(C)C(C)=O
HL-60 [13]
  D: 10%
HL-60 [14]
  D: 74%
HL-60 [15]
  V: 32%
HL-60 [16]
  V: 30%
HL-60 [17]
  Total cells: 510000 mL
HL-60 [18]
  Total cells: 420000 mL
HL-60 [19]
  Total cells: 1.12e+06 mL
HL-60 [20]
  D: 93%
HL-60 [21]
  D: 94%
HL-60 [22]
  V: 90%
HL-60 [23]
  V: 57%
HL-60 [24]
  Total cells: 700000 mL

## O=C1CCCCN1CCCCCCN1CCCCC1=O
HL-60 [15]
  V: 62%
HL-60 [16]
  V: 25%
HL-60 [17]
  Total cells: 680000 mL
HL-60 [18]
  Total cells: 370000 mL
HL-60 [19]
  Total cells: 830000 mL
HL-60 [25]
  D: 87%
HL-60 [26]
  D: 12%
HL-60 [27]
  D: 40%
HL-60 [28]
  D: 72%
HL-60 [22]
  V: 87%
HL-60 [23]
  V: 65%
HL-60 [24]
  Total cells: 760000 mL

## C[S+](C)[O-] [DIMETHYL SULFOXIDE]
HL-60 [29]
  V: 97%
HL-60 [30]
  V: 96%
HL-60 [31]
  V: 94%
HL-60 [32]
  Total cells: 980000 cells/mL
HL-60 [33]
  Total cells: 930000 cells/mL
HL-60 [34]
  D: 6%
HL-60 [35]
  D: 6%
HL-60 [36]
  D: 9%
HL-60 [37]
  Total cells: 970000 cells/mL

## CNC(=O)CCCCCNC(C)=O
HL-60 [16]
  V: 72%
HL-60 [38]
  V: 56%
HL-60 [18]
  Total cells: 680000 mL
HL-60 [39]
  Total cells: 690000 mL
HL-60 [21]
  D: 40%
HL-60 [40]
  D: 71%

## CC(=O)NCCCCCCNC(C)=O [HEXAMETHYLENEBISACETAMIDE]
HL-60 [14]
  D: 32%
HL-60 [16]
  V: 68%
HL-60 [38]
  V: 29%
HL-60 [18]
  Total cells: 520000 mL
HL-60 [39]
  Total cells: 390000 mL
HL-60 [21]
  D: 59%
HL-60 [40]
  D: 84%
HL-60 [23]
  V: 74%
HL-60 [24]
  Total cells: 690000 mL

## CC(=O)NCCCCCC(=O)N(C)C
HL-60 [13]
  D: 24%
HL-60 [41]
  D: 13%
HL-60 [14]
  D: 12%
HL-60 [42]
  Total cells: 1.07e+06 mL
HL-60 [43]
  Total cells: 940000 mL
HL-60 [19]
  Total cells: 700000 mL
HL-60 [22]
  V: 85%
HL-60 [44]
  V: 78%
HL-60 [23]
  V: 82%

## CC(=O)N(CCCCCCN(C(C)=O)C(C)=O)C(C)=O
HL-60 [15]
  V: 51%
HL-60 [16]
  V: 45%
HL-60 [17]
  Total cells: 480000 mL
HL-60 [18]
  Total cells: 300000 mL
HL-60 [25]
  D: 80%
HL-60 [27]
  D: 65%
HL-60 [28]
  D: 76%
HL-60 [23]
  V: 71%
HL-60 [24]
  Total cells: 530000 mL
